Published values gathered from unrelated publications.
Compare with care: the assays were run in different laboratories.
Target: Activin receptor type-1 (ACVR1, Homo sapiens, UniProt Q04771)
One construct used (Q04771 21-509): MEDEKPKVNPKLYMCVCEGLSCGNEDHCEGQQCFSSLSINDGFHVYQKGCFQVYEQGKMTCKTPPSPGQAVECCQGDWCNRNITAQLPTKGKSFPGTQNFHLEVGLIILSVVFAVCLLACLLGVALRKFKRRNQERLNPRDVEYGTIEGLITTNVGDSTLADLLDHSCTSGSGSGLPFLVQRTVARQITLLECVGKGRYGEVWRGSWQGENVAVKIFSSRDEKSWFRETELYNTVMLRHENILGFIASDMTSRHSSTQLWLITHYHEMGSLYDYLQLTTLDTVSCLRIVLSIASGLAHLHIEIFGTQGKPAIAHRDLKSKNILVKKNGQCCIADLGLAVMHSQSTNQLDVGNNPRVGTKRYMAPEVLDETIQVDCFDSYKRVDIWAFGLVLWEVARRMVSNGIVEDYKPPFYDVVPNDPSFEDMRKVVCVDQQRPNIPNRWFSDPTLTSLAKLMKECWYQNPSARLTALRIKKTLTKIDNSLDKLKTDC

With `COc1ccc2oc(-c3ccc4nc(N)oc4c3)c/c(=N\c3ccccc3NC(=O)CCN)c2c1` the remaining binding was 104% (binding; 1 µM).
`CC(C)S(=O)(=O)c1ccc2nccc(Nc3ccc4sc(C5CCCC5)nc4c3)c2c1` gave an activity vs control of 111% (enzyme activity; inhibitor; 1 µM).
`CN1CCN(C(=O)c2ccc(NC(=O)Nc3ccc(N(C)c4ccnc(Nc5ccc(CS(C)(=O)=O)cc5)n4)cc3)cc2)CC1` has a remaining binding of 28% (binding; competition with immobilised ligand; 1 µM).
`C1=C/COCc2cc(ccc2OCCN2CCCC2)Nc2nccc(n2)-c2cccc(c2)COC/1` gave a remaining binding of 3.7% (binding; 0.1 µM).
`C=CC(=O)N1CCC([C@@H]2CCNc3c(C(N)=O)c(-c4ccc(Oc5ccccc5)cc4)nn32)CC1` has an inhibition of 13% (cell-free assay; 1 µM).
The remaining binding of `CCCCC(=O)Nc1ccc(-c2ccc3ncn(CCC)c(=O)c3c2)cn1` is reported as 100% (binding; competition with immobilised ligand; 0.5 µM).
The remaining binding of `COc1ccc2[nH]c3c4[nH]c5ccc(OC)cc5c4c4c(c3c2c1)C(=O)NC4=O` is reported as 77% (binding; competition with immobilised ligand; 1 µM).
With `CO[C@@H]1[C@H](N(C)C(=O)c2ccccc2)C[C@H]2O[C@]1(C)n1c3ccccc3c3c4c(c5c6ccccc6n2c5c31)C(=O)NC4` the inhibition was 0% (enzyme activity; inhibitor; 1 µM).
